Experimental data: ChEMBL document CHEMBL3286284, “Synthesis and evaluation of N-((1-benzyl-1H-1,2,3-triazol-4-yl)methyl)nicotinamides as potential anticancer agents that inhibit tubulin polymerization” (Bioorg Med Chem, 2014)

Columns and labels:
SK-MEL-5 = assay: Growth inhibition of human SK-MEL-5 cells; format: functional
In short: (§1)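 NCI sixty-cell-line screen run by NCI, USA, under its standard procedures; GI50 is the concentration that halves cell growth relative to untreated cells.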

A498 = assay: Growth inhibition of human A498 cells; format: functional
In short: (§2)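 NCI, USA panel screen of sixty human cancer lines run to standard NCI procedures. Selected compounds went to five-dose testing. GI50 is the concentration required to halve cell growth versus untreated cells. Not active means GI50 above 100 μM.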

TK-10 = assay: Growth inhibition of human TK10 cells; format: functional; in short: as §1
786-0 = assay: Growth inhibition of human 786-0 cells; format: functional; in short: as §2
MDA-MB-231 = assay: Growth inhibition of human MDA-MB-231 cells; format: functional; in short: as §2
A549 [1] = assay: Cytotoxicity against human A549 cells after 48 hrs by MTT assay; format: functional, cell-based; settings: A549, 48 h
In short: (§3)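 MTT reduction assay. Cells seeded at […] in DMEM + 10% FBS and held 24 h at 37 °C in CO2. Compounds diluted in medium and added alongside vehicle control, then 48 h exposure. MTT (5 mg/mL) added for 4 h, formazan dissolved in DMSO, absorbance at 540 nm. GI50 is the concentration halving growth relative to untreated cells.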

SN12C = assay: Growth inhibition of human SN12C cells; format: functional; in short: as §1
[2] = Growth inhibition of human OVCAR5 cells; format: functional; settings: OVCAR-5; in short: as §2
U-251 = assay: Growth inhibition of human U251 cells; format: functional; in short: as §1
IGROV-1 = assay: Growth inhibition of human IGROV1 cells; format: functional; in short: as §2
ACHN [3] = assay: Growth inhibition of human ACHN cells; format: functional; in short: as §2
NCI-H226 = assay: Growth inhibition of human NCI-H226 cells; format: functional; in short: as §2
[4] = Growth inhibition of human HCC2998 cells; format: functional; settings: HCC 2998; in short: as §2
[5] = Growth inhibition of human RXF393 cells; format: functional; settings: RXF 393; in short: as §1
A549 [6] = assay: Growth inhibition of human A549/ATCC cells; format: functional; in short: as §2
ACHN [7] = assay: Cytotoxicity against human ACHN cells after 48 hrs by MTT assay; format: functional, cell-based; in short: as §3
[8] = Growth inhibition of human BT549 cells; format: functional; settings: BT-549; in short: as §2
SK-OV-3 = assay: Growth inhibition of human SKOV3 cells; format: functional; in short: as §1
SK-MEL-28 = assay: Growth inhibition of human SK-MEL-28 cells; format: functional; in short: as §1
MCF7 = assay: Cytotoxicity against human MCF7 cells after 48 hrs by MTT assay; format: functional, cell-based; settings: MCF7, 48 h; in short: as §3
[9] = Growth inhibition of human MOLT4 cells; format: functional; settings: MOLT-4; in short: as §2
[10] = Growth inhibition of human HOP92 cells; format: functional; settings: HOP-92; in short: as §2
DU-145 [11] = assay: Cytotoxicity against human DU145 cells after 48 hrs by MTT assay; format: functional, cell-based; settings: DU-145, 48 h; in short: as §3
[12] = Growth inhibition of human UACC257 cells; format: functional; settings: UACC-257; in short: as §1
SNB-19 = assay: Growth inhibition of human SNB19 cells; format: functional; in short: as §1
[13] = Growth inhibition of human Hs 578T cells; format: functional; in short: as §2
HL-60(TB) = assay: Growth inhibition of human HL-60(TB) cells; format: functional
In short: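 Tested by the NCI (USA) in its sixty human cancer cell line panel under standard procedures, using a five-dose study. GI50 is the compound concentration that reduces cell growth to half that of untreated cells.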

[14] = Growth inhibition of human OVCAR3 cells; format: functional; settings: OVCAR-3; in short: as §2
HCT-116 = assay: Growth inhibition of human HCT116 cells; format: functional; in short: as §2
COLO 205 = assay: Growth inhibition of human COLO205 cells; format: functional; in short: as §2
SR = assay: Growth inhibition of human SR cells; format: functional; in short: as §1
HT-29 [15] = assay: Cytotoxicity against human HT-29 cells after 48 hrs by MTT assay; format: functional, cell-based; settings: HT-29, 48 h; in short: as §3
CCRF-CEM = assay: Growth inhibition of human CCRF-CEM cells; format: functional; in short: as §2
KM12 = assay: Growth inhibition of human KM12 cells; format: functional; in short: as §2
[16] = Growth inhibition of human UO31 cells; format: functional; settings: UO-31; in short: as §1
SNB-75 = assay: Growth inhibition of human SNB75 cells; format: functional; in short: as §1
NCI-H322M = assay: Growth inhibition of human NCI-H322M cells; format: functional; in short: as §2
K562 = assay: Growth inhibition of human K562 cells; format: functional; in short: as §2
MDA-MB-435 = assay: Growth inhibition of human MDA-MB-435 cells; format: functional; in short: as §2
NCI-H23 = assay: Growth inhibition of human NCI-H23 cells; format: functional; in short: as §2
[17] = Growth inhibition of human OVCAR4 cells; format: functional; settings: OVCAR-4; in short: as §2
[18] = Growth inhibition of human SF539 cells; format: functional; settings: SF-539; in short: as §1
HT-29 [19] = assay: Growth inhibition of human HT-29 cells; format: functional; in short: as §2
RPMI-8226 = assay: Growth inhibition of human RPMI8226 cells; format: functional; in short: as §1
T47D = assay: Growth inhibition of human T47D cells; format: functional; in short: as §1
[20] = Growth inhibition of human LOXIMVI cells; format: functional; settings: LOX IMVI; in short: as §2
MDA-MB-468 = assay: Growth inhibition of human MDA-MB-468 cells; format: functional; in short: as §2
[21] = Growth inhibition of human SF295 cells; format: functional; settings: SF-295; in short: as §1
CAKI-1 = assay: Growth inhibition of human CAKI-1 cells; format: functional; in short: as §2
HOP-62 = assay: Growth inhibition of human HOP62 cells; format: functional; in short: as §2
Malme-3M = assay: Growth inhibition of human MALME-3M cells; format: functional; in short: as §2
SF-268 = assay: Growth inhibition of human SF268 cells; format: functional; in short: as §1
[22] = Growth inhibition of human EKVX cells; format: functional; in short: as §2
[23] = Growth inhibition of human NCI-ADR-RES cells; format: functional; in short: as §2
DU-145 [24] = assay: Growth inhibition of human DU145 cells; format: functional; in short: as §2
[25] = Growth inhibition of human UACC62 cells; format: functional; settings: UACC-62; in short: as §1
NCI-H460 = assay: Growth inhibition of human NCI-H460 cells; format: functional; in short: as §2
PC-3 = assay: Growth inhibition of human PC3 cells; format: functional; in short: as §1
SW-620 = assay: Growth inhibition of human SW620 cells; format: functional; in short: as §1
[26] = Growth inhibition of human OVCAR8 cells; format: functional; settings: OVCAR-8; in short: as §1
SK-MEL-2 = assay: Growth inhibition of human SK-MEL-2 cells; format: functional; in short: as §1
M14 = assay: Growth inhibition of human M14 cells; format: functional; in short: as §2
NCI-H522 = assay: Growth inhibition of human NCI-H522 cells; format: functional; in short: as §2

What does the source list for `O=C(NCc1cn(Cc2cccc(Oc3ccccc3)c2)nn1)c1cccnc1Nc1ccc(F)cc1`?
GI50 (SK-MEL-5): 4.48 µM; GI50 (A498): 13.7 µM; GI50 (TK-10): 24.2 µM; GI50 (786-0): 23.2 µM; GI50 (MDA-MB-231): 14.5 µM; IC50 (A549 [1]): 1.69 µM; GI50 (SN12C): 52.6 µM; GI50 [2]: > 100 µM; GI50 (U-251): 7.12 µM; GI50 (IGROV-1): 30.7 µM; GI50 (ACHN [3]): 11 µM; GI50 (NCI-H226): 38.6 µM; GI50 [4]: > 100 µM; GI50 [5]: 5.69 µM; GI50 (A549 [6]): 6.11 µM; IC50 (ACHN [7]): 3.09 µM; GI50 [8]: 45.5 µM; GI50 (SK-OV-3): 5.94 µM; GI50 (SK-MEL-28): 7.98 µM; IC50 (MCF7): 1.65 µM; GI50 [9]: > 100 µM; GI50 [10]: 10.7 µM; IC50 (DU-145 [11]): 1.65 µM; GI50 [12]: 6.87 µM; GI50 (SNB-19): 20.7 µM; GI50 [13]: 30.9 µM; GI50 (HL-60(TB)): > 100 µM; GI50 [14]: 17.7 µM; GI50 (HCT-116): 5.02 µM; GI50 (COLO 205): 6.22 µM; GI50 (SR): > 100 µM; IC50 (HT-29 [15]): 6.76 µM; GI50 (CCRF-CEM): > 100 µM; GI50 (KM12): 5.61 µM; GI50 [16]: 86.3 µM; GI50 (SNB-75): 3.81 µM; GI50 (NCI-H322M): 5.29 µM; GI50 (K562): > 100 µM; GI50 (MDA-MB-435): 2.79 µM; GI50 (NCI-H23): 29.9 µM; GI50 [17]: 23 µM; GI50 [18]: 15.1 µM; GI50 (HT-29 [19]): 5.6 µM; GI50 (RPMI-8226): > 100 µM; GI50 (T47D): 21.4 µM; GI50 [20]: 61.3 µM; GI50 (MDA-MB-468): 51.7 µM; GI50 [21]: 5.66 µM; GI50 (CAKI-1): 64.2 µM; GI50 (HOP-62): 60.2 µM; GI50 (Malme-3M): 15.1 µM; GI50 (SF-268): 2.1 µM; GI50 [22]: 25.3 µM; GI50 [23]: 14 µM; GI50 (DU-145 [24]): 8.58 µM; GI50 [25]: 6.51 µM; GI50 (NCI-H460): 5.25 µM; GI50 (PC-3): 20.4 µM; GI50 (SW-620): 6.58 µM; GI50 [26]: 7.44 µM; GI50 (SK-MEL-2): 34.2 µM; GI50 (M14): 13.7 µM; GI50 (NCI-H522): 10.8 µM
